KCNQ1 block: blocks the human KCNQ1 potassium channel; CHO-K1 KCNQ1, FluxOR thallium flux fluorescence; hits give high values; B-score at 10 µM; 310,000 tested, 1.3% active; AID 2642;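 active = compounds whose thallium flux B-score, printed positive for inhibition, exceeds three library SD while starting fluorescence stays within three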;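 also: channel opened by potassium depolarization with thallium stimulus after 20 min compound exposure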
KCNK3 block: human KCNK3 channel inhibition, primary screen | CHO-KCNK3 thallium flux, FluxOR fluorescence; hits give low values | 340,000 tested, 0.84% active | B-score at 10 µM | O14649;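 active = B-score under library mean minus 4 SD, starting fluorescence ratio at most library mean plus 5 SD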;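 also: more negative B-score means stronger inhibition of thallium flux through KCNK3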
Target sequence (O14649 whole entry, looked up): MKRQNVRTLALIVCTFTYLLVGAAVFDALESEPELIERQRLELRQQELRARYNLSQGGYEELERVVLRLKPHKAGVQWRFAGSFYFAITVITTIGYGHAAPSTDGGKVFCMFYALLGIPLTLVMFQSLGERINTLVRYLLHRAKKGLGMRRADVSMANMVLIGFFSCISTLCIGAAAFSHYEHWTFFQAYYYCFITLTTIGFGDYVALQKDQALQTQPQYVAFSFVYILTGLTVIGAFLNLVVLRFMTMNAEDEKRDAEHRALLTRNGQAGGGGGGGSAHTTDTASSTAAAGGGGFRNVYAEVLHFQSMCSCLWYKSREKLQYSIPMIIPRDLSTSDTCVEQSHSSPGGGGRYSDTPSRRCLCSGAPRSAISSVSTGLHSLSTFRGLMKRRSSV
KCNK9 block: human KCNK9 channel inhibition; Q9NPC2; HEK293 KCNK9, FluxOR thallium flux fluorescence; hits give low values; B-score at 10 µM; 310,000 tested, 1.2% active;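 active = ratio B-score over 3 SD below the library mean, with starting fluorescence within 5 SD of its mean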;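 also: negative B-score means less thallium flux so channel inhibition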
Kir21 inh: inhibitors of mouse Kir2.1 inward-rectifier potassium channel | HEK293-Kir2.1, FluxOR thallium flux fluorescence; hits give low values | B-score at 10 µM | 310,000 tested, 0.85% active | AID 1672;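 active = fluorescence ratio B-score at or below minus 3 SD of library scores, with starting-brightness B-score within 2 SD, cut at about -4.2 in these data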;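 also: channel flux triggered by added potassium and thallium sulfate stimulus; B-score of peak minus minimum fluorescence over baseline after thallium stimulus; more negative B-score means stronger Kir2.1 block with less thallium influx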
KCNQ1 pot: potentiates or activates the human KCNQ1 potassium channel | CHO-K1 KCNQ1, thallium flux FluxOR fluorescence; hits give high values | P51787 | AID 2648 | B-score at 10 µM | 310,000 tested, 0.35% active;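 active = fluorescence ratio B-score, a plate-corrected score, at least three library SD, with initial intensity B-score within 5 SD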
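Medium – assay buffer, equal DMSO in all wells · Material – CHO-K1 cell line with stable KCNQ1 potassium channel expression · Signal – kinetic FluxOR thallium fluorescence, 10-s 1-Hz baseline, 110-s post-stimulus read · Compound – single concentration per compound, DMSO matched to controls · Schedule – 37 °C overnight plating, 90-min dark dye load, 20-min compound pretreatment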
hERG rescue: hERG (human) protection from proarrhythmic block; CHO-hERG, FluxOR thallium flux, dofetilide IC70 present; activation (rescue from dofetilide block), less the hit threshold, % at 10 µM; 310,000 tested, 0.51% active; AID 1511;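 active = activation above the mean of controls blocked by dofetilide plus 5 SD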;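 also: thallium influx through hERG after potassium depolarization seen as dye fluorescence rise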
KCNK9 block conf: human KCNK9 inhibitor confirmation; inhibition, % at 10 µM; HEK293 KCNK9 cells, FluxOR thallium flux fluorescence; shares compounds with KCNK9 block; AID 492992; 4,900 tested, 43% active;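 active = thallium signal inhibited by more than 5 SD of the compound-free buffer control wells, on both duplicate plates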
Kir21 sel: mouse Kir2.1 off-target activity of KCNK9 modulators; 4,900 tested, 4% active; AID 492993; Kir2.1 cells, FluxOR thallium flux fluorescence; inhibition, % at 10 µM; shares compounds with KCNK9 block;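 active = thallium signal drop more than 5 SD beyond the mean of the no-compound control wells, seen in both duplicate plates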;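 also: signal is fluorescence rise after thallium addition divided by baseline fluorescence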
HEK293 Tl ctr: second check of KCNK9 modulator effects in non-induced HEK293 cells | 4,900 tested, 40% active | AID 492997 | shares compounds with KCNK9 block | FluxOR thallium flux | inhibition, % at 10 µM;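 active = thallium signal drop beyond 5 SD of the untreated control mean, on both duplicate plates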
Numbers stand for hits; . = inactive; / = no result shown. An excerpt weighted towards active compounds, which were near 3.8% of everything screened.

SMILES | KCNQ1 block | KCNK3 block | KCNK9 block | Kir21 inh | KCNQ1 pot | hERG rescue | KCNK9 block conf | Kir21 sel | HEK293 Tl ctr
COc1cccc(-n2c(-c3ccoc3)nc3ccccc3c2=O)c1 | . | . | -18 | . | . | . | . | . | .
COc1cc(C)c(CN2CC=C(c3ccc(F)cc3)CC2)cc1C | . | . | . | . | . | . | . | . | .
COc1cc(CN2CCCC(C(=O)c3sccc3C)C2)cc(Cl)c1O (configuration not stated) | . | . | . | . | . | . | . | . | .
CCCCn1c(O)c(/C(CC)=N/N2CCCCC2c2cccnc2)c(=O)[nH]c1=S (configuration not stated) | . | . | -18 | . | . | . | 78% | . | 56%
CC(C)(C#CC(=O)O)OOC(c1ccccc1)(c1ccccc1)c1ccccc1 | . | . | . | . | . | . | . | . | .
COc1ccc(OC)c(CN2CCCC(C(=O)c3sccc3C)C2)c1 (configuration not stated) | . | . | . | . | . | . | . | . | .
COc1ccc(-n2c(Cc3cccc([N+](=O)[O-])c3)nc3ccccc3c2=O)cc1 | . | . | . | . | . | . | / | / | /
COc1cccc(OC)c1CN1CCCC(C(=O)c2cccc(Cl)c2)C1 (configuration not stated) | . | . | . | . | . | . | . | . | .
Cc1ccc(CN2CCCN(Cc3ccc(C)cc3)S2(=O)=O)cc1 | . | . | . | . | . | . | . | . | .
Cc1ccc(O)c(C(=O)c2cc(C(=O)NCc3ccccc3)c(=O)n(Cc3ccccc3)c2)c1 | . | . | -10 | . | . | . | 38% | . | 46%
CCCCC/C(=N\O)c1c[nH]c2ccccc12 | . | . | -13 | . | . | . | 56% | . | 25%
CSc1ncc(CN2CCCC(C(=O)c3sccc3C)C2)cn1 (configuration not stated) | . | . | . | . | . | . | . | . | .
Brc1ccc(-[n+]2c(-c3ccccc3)cc(-c3ccccc3)cc2-c2ccccc2)cc1 | 7 | . | -8.3 | -8.4 | . | . | 64% | 58% | .
C/C(=N\N1CCCCC1c1cccnc1)c1c(O)n(C2CCCCC2)c(=S)[nH]c1=O (configuration not stated) | . | . | -14 | . | . | . | 75% | . | 56%
Cc1ccc(C(=O)O)cc1N=Nc1c(O)[nH]c(=O)[nH]c1=O | . | . | . | . | . | . | / | / | /
O=C(c1cc(F)ccc1F)C1CCCN(Cc2cccc(Cl)c2)C1 (configuration not stated) | . | . | . | . | . | . | . | . | .
Cc1cc(O)c(CN2CC=C(c3ccccc3)CC2)cc1C(C)C | . | . | . | . | . | . | . | . | .
O=C(c1ccc(Cl)cc1)C1CCCN(Cc2cccc3cccnc23)C1 (configuration not stated) | . | . | . | . | . | . | . | . | .
CN1CCc2cccc(Cl)c2CC1 | / | . | / | / | / | / | / | / | /
O=C(COC(=O)Cc1ccccc1)Nc1nnc(-c2ccccc2)o1 | . | . | . | . | . | . | / | / | /
Cn1cc(C(=O)NCc2ccccc2)c2ccccc21 | . | . | . | . | . | . | / | / | /
O=C(c1ccc2c(c1)OCO2)C1CCCN(Cc2c(F)cccc2Cl)C1 (configuration not stated) | . | . | . | . | . | . | . | . | .
CSc1ccc(C(=O)C2CCCN(Cc3cc4ccccc4[nH]3)C2)cc1 (configuration not stated) | . | . | . | . | . | . | . | 50% | .

Screening results from PubChem BioAssay.
